High-throughput results (PubChem)
esBAF inh: SWI/SNF esBAF complex inhibition. mouse ES cells, Bmi1-luciferase knock-in reporter, 24 h; 100% = twice the neutral-well signal. reporter increase, % at 12.5 µM. 2% of 350,000 active; in the data active = activation above about 40%; inconclusive = no clear call, values can overlap the other calls;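 note: 0% = median of the plate's neutral control wells and 100% = double that signal; a rise in the Bmi1 reporter signal indicates esBAF inhibition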
Cneo AK release: causes C. neoformans cell lysis. lysis activity, % at 15 µM. 0.2% of 360,000 active. adenylate kinase release luminescence, 4 h; normalised: neutral wells 0, clomiphene wells 100;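 active = mean lysis activity across replicates of at least 80%, whatever share of replicates individually reach that level; inactive = mean lysis activity below 80%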
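Assay system: log-phase C. neoformans yeast / Quantity: yeast cell density of 5 × 10^6 cells/mL / Medium: fresh YPD growth medium / Compound: single dose / Timing: static 4 h at 37 °C with compound, 1 h detection / Measured by: adenylate kinase release luminescence / Read-out: lysis from increased AK signal / Benchmarks: Clomiphene as positive lysis control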
MITF TRPM1 HTS: activators of MITF-driven TRPM1 promoter activity in SK-MEL-5 cells; 0.75% of 300,000 active; activation, % at 12.5 µM; SK-MEL-5 TRPM1-promoter luciferase, 24 h; % of positive control, neutral wells = 0; AID 588334;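 active = mean activation of at least 80% with every replicate also reaching 80%; inconclusive = mean reaches 80% but some replicate falls short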;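 note: 0% = neutral control wells and 100% = parthenolide positive control wells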
HIV Env fusion: inhibitors of HIV Env-mediated cell fusion; HeLa-JRFL Env/CEM21 cell fusion, luciferase; inhibition, % at 12.3 µM; 1.1% of 360,000 active;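 active = mean replicate inhibition score of at least 50 and every replicate individually at or above 50; inconclusive = only one of the two criteria met; inactive = mean below 50 and not all replicates reaching 50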;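 note: 0% = plate neutral controls and 100% = maraviroc near 300 nM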
Wnt bcat act: activators of Wnt/beta-catenin signaling | Wnt/beta-catenin reporter cell assay, activator, plate reader | AID 743398 | 1.2% of 300,000 active | activation, % at 9.35 µM; in the data active = activation above about 30%, passing the limit was not always enough; inconclusive = no clear call, values can overlap the other calls;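 note: 0% = neutral control wells and 100% = positive control wells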
ERAP1 HTS inh: blocks human ERAP1 aminopeptidase activity; recombinant ERAP1, Leu-AMC fluorescence, 60 min; Q9NZ08; 0.15% of 340,000 active; inhibition, % at 10.7 µM;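 active = mean replicate inhibition of at least 30%, or all replicates individually reaching that 30% level; inactive = mean below 30% and not every replicate reaching it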;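 note: 0% = neutral control wells and 100% = L-leucinethiol positive control wells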
Active calls of the source: *; i = inactive; ? = inconclusive; / = no result shown; ! = a repeat was not active; [ ] = remark or other dose. This is a sample that favours compounds with a hit; in the whole collection about 3.5% have one here.

SMILES	esBAF inh	Cneo AK release	MITF TRPM1 HTS	HIV Env fusion	Wnt bcat act	ERAP1 HTS inh
COc1cc(C2SCCS2)cc(Br)c1Oc1ncccc1[N+](=O)[O-]	/	-2	/	-9	2	/
O=C(c1cc2cc(Cl)ccc2o1)N1CCCC1	23	-1	46	-25	14	0
O=Cc1cnc(N2CCCCC2)s1	/	/	-3	0	-1	-4
Cc1ccc(S(=O)(=O)N[C@H]2CC[C@@H](CCNC(=O)C3CCCCC3)O[C@H]2CO)cc1	4	-1	/	-9[16.7 µM]	/	2
COc1ccc2nc(NC(=O)Nc3ccccc3)sc2c1	-29	-2	68	i	56*!	0
CCC(=O)N1[C@@H](CO)[C@H](c2ccccc2)[C@@H]1CNC(=O)CN1CCOCC1	4	-1	/	/	/	0
COc1ccc(-c2csc(N3CCC(C(N)=O)CC3)n2)cc1	50*	0	43	-2	8	-2
COc1cc(/C=C(/C#N)C(=O)NCCCc2ccccc2)ccc1OCC(=O)O	-7	-1	/	-20	-1	35*
CC(C)NC(=O)[C@@]1(C)c2ccccc2C(=O)N(Cc2ccc(OC(F)(F)F)cc2)[C@H]1c1ccc(CO)cc1	/	3	/	5[16.7 µM]	/	-1
O=C1c2ccccc2-n2c1nc1ccccc1c2=O	45*	1	/	/	0	2
CO[C@H]1CN(C)C(=O)c2ccc(NS(=O)(=O)c3cccc(C)c3)cc2OC[C@@H](C)NC[C@@H]1C	-5	0	/	/	/	-1
CN(C)/C=N/C(=S)Nc1ccc(Cl)c(Cl)c1	63*	2	41	-24	9	10
CCCC(=O)Nc1ccc2c(c1)OC[C@H](C)N(C(=O)c1cnccn1)C[C@@H](C)[C@@H](OC)CN(C)C2=O	-1	-3	/	/	/	-2
COCCN(C(=O)CCc1ccc(OC)cc1)c1nnc(-c2ccncc2)s1	/	/	-6	-9	-1	0
C[C@@H]1CN([C@@H](C)CO)C(=O)Cc2cc(NS(C)(=O)=O)ccc2O[C@H]1CN(C)S(=O)(=O)c1cn(C)cn1	0	35	/	8[16.7 µM]	/	/
N#CCCN(C(=O)CSc1nc2ccccc2c(=O)[nH]1)c1ccc(F)cc1	1	-3	9	81*	-2	1
COC(=O)c1cccc(CN2C(=O)C(C)Sc3ccc(C(C)=O)cc32)c1 (centres undefined)	46*	-2	/	-10	0	1
Cc1ccc(Nc2nc(COC(=O)COc3ccc(C=O)cc3)cs2)cc1	49*	5	50	-46	27	/
O=C(O)Cc1csc(NC(=O)c2ccco2)n1	-2	1	/	/	0	/
O=S(=O)(Nc1cccc(-c2cn3c(n2)SCC3)c1)c1ccc(F)cc1F	-8	-5	-6	19	0	24
CCCc1nn(C)c(C(=O)Nc2ccc(C)c(C)c2)c1Cl	70*	3	62	-45	12	-1
O=[N+]([O-])c1ccccc1-c1ccc(C(=S)N2CCCC2)o1	44*	-1	14	-73	12	0
Nc1nc(N)c2sc3nc4c(cc3c2n1)CCC4	48*	-12	50	/	/	/
COc1ccc(Cc2nc(-c3ccc(Br)o3)no2)cc1OC	49*	-4	21	-1	12	-1
Cc1ccc(NC(=O)COC(=O)c2c(C)nn(-c3ccccc3)c2C)cc1	-3	-1	2	6	-1	-3
SMILES	esBAF inh	Cneo AK release	MITF TRPM1 HTS	HIV Env fusion	Wnt bcat act	ERAP1 HTS inh
O=C(CNc1cccc(S(=O)(=O)N2CCCCC2)c1)Nc1cccc(F)c1	-7	-2	-16	5	-3	-1
CC(C)C(=O)Nc1nnc(NC(=S)Nc2ccccc2)s1	76*	-5	37	-8	8	6
COc1ccccc1C#Cc1ccc2c(c1)O[C@@H](CN(C)Cc1ccncc1)[C@@H](C)CN([C@H](C)CO)S2(=O)=O	10	2	/	?	/	6
O=C(Nc1cnc2ccccc2c1)N1CCCCC1	/	/	94*	/	/	/
c1ccc2nc(N3CCCC3)c(N3CCCCC3)nc2c1	-5	0	-7	22	-3	1
COC(=O)C1=C(N)Oc2c(oc(CO)cc2=O)C1c1ccc(F)cc1 (centres undefined)	/	3	/	-2	40*	/
C[C@@H]1CCCCO[C@@H](CN(C)Cc2ccccc2)[C@@H](C)CN([C@@H](C)CO)C(=O)c2cc(NC(=O)CCCN(C)C)ccc2O1	-5	2	/	-7[16.7 µM]	/	1
COc1ccc(NC(=O)NC(=O)c2ccccc2)cc1	37	-1	/	-19	52*	5
CC(=O)c1sc(Nc2nc3cc4c(cc3s2)OCO4)nc1C	/	/	3	-82	?	4
COc1cccc2sc3cc(C#Cc4ccccn4)ccc3c(=O)c12	?	0	101*	-25	13	1
C[C@@H]1CN([C@@H](C)CO)C(=O)c2cc(C#CCC3CCCC3)cnc2O[C@H]1CN(C)S(=O)(=O)c1cccs1	-5	0	/	5[16.7 µM]	/	/
O=C(NC(=S)Nc1ccc2c(c1)OCO2)c1ccccc1	33	-4	74	/	/	2
COc1ccc(N=Nc2ccc3ccccc3c2)c(O)c1	-38	-5	/	-163	7	0
Cc1noc(C)c1NC(=O)Nc1cccc2c1O[C@@H](CN(C)S(=O)(=O)c1cccs1)[C@H](C)CN([C@H](C)CO)C2=O	0	0	/	/	/	-3
CN(C)c1ccc(NC(=S)NC23CC4CC(CC(C4)C2)C3)cc1	67*	4	40	-1	1	3
Cc1nn(CCOc2ccccc2)c(=O)n1-c1ccccc1	43*	2	22	-23	27	/
C[C@H](CO)N1C[C@H](C)[C@H](CN(C)C(=O)Nc2ccccc2)Oc2ccc(NC(=O)Nc3cccc4ccccc34)cc2C1=O	-1	2	/	/	/	-12
C[C@H]1CN([C@@H](C)CO)C(=O)c2cccc(NC(=O)Nc3ccc(C(F)(F)F)cc3)c2O[C@H]1CN(C)Cc1ccc(C(F)(F)F)cc1	-5	-1	/	-7[16.7 µM]	/	1
Cn1c(-c2nnn(-c3ccc(F)cc3)n2)cc2ccccc21	/	/	/	-288	?	/
O=C(C[C@H]1C[C@@H]2c3cc(NC(=O)Nc4ccc(C(F)(F)F)cc4)ccc3O[C@@H]2[C@@H](CO)O1)NCCc1ccccc1	8	-2	/	21[16.7 µM]	/	1
